Legend:
Format in all cases: functional, Homo sapiens
HUVEC [1] = experiment: Decrease in mesenchyme homebox2 gene expression in HUVEC at 5 ug/ml after 4 hrs relative to control
HUVEC [2] = experiment: Increase in solute carrier family 7, member 11 gene expression in HUVEC at 5 ug/ml after 4 hrs relative to control
HUVEC [3] = experiment: Decrease in AT rich interactive domain 1A gene expression in HUVEC at 5 ug/ml after 4 hrs relative to control
HUVEC [4] = experiment: Increase in CYP450, family 1, subfamily B, polypeptide 1 gene expression in HUVEC at 5 ug/ml after 4 hrs relative to control
HUVEC [5] = experiment: Increase in COX2 gene expression in HUVEC at 5 ug/ml after 4 hrs relative to control
HUVEC [6] = experiment: Decrease in zinc finger and BTB domain containing 16 gene expression in HUVEC at 5 ug/ml after 4 hrs relative to control
HUVEC [7] = experiment: Increase in SerpinB2 gene expression in HUVEC at 5 ug/ml after 4 hrs relative to control
Summary of the method: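 HUVEC exposed to the purified compound at 5 μg/ml. SerpinB2 mRNA quantified by real-time RT-PCR against untreated control HUVEC, reported as log2 relative quantity (log2RQ). The same SerpinB2 RT-PCR read-out guided activity-based fractionation of the herbal extract.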

HUVEC [8] = experiment: Increase in TI-PARP gene expression in HUVEC at 5 ug/ml after 4 hrs relative to control
HUVEC [9] = experiment: Decrease in perlecan gene expression in HUVEC at 5 ug/ml after 4 hrs relative to control
HUVEC [10] = experiment: Decrease in ATP-binding cassette, subfamily G, member 1 gene expression in HUVEC at 5 ug/ml after 4 hrs relative to control

Compound: C/C=C/C#CC#C/C=C/CCC(CCOC(C)=O)OC(C)=O (stereo not given)
- Fold change (HUVEC [1]): -2.1
- Fold change (HUVEC [2]): 2.3
- Fold change (HUVEC [3]): -1.9
- Fold change (HUVEC [4]): 6.5
- Fold change (HUVEC [5]): 2
- Fold change (HUVEC [6]): -2
- Fold change (HUVEC [7]): 2
- Fold change (HUVEC [8]): 2.3
- Fold change (HUVEC [9]): -1.7
- Fold change (HUVEC [10]): -1.9
